According to PubChem BioAssay AID624467 (The Scripps Research Institute Molecular Screening Center, 2012):
The campaign covered roughly 360,000 compounds. About 3,600 (1%) were called active. The entries come from a sample that favours actives as a whole. A number with no mark means an inactive call.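 Rule for the calls: active = activation above the mean activation of all test compounds in the run plus 3 SD (cut at about 38% in these data); inactive = the rest.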

Target: Trace amine-associated receptor 1 (Homo sapiens) (UniProt Q96RJ0)
Experiment: human TAAR1 agonists, primary screen, Fluo-8 calcium fluorescence, CHO RD-HGA16 cells (AID 624467)
Details: CHO RD-HGA16 TAAR1, Fluo-8 calcium fluorescence; at 3 µM; stronger effect = higher value; vehicle wells 0%, saturating PEA agonist 100%
Procedure, shortened: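 System: CHO RD-HGA16 cells carrying human TAAR1 plus Gα16; Incubation: 17-24 h seeding, 75 min 37 °C dye, 30 min RT; Measured by: Fluo-8 fluorescence, 5 s baseline then 140 s kinetic read; Control set: DMSO and PEA EC100; Replication: single well for each compound.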

Trace amine-associated receptor 1 (Homo sapiens), sequence (Q96RJ0 whole entry, looked up): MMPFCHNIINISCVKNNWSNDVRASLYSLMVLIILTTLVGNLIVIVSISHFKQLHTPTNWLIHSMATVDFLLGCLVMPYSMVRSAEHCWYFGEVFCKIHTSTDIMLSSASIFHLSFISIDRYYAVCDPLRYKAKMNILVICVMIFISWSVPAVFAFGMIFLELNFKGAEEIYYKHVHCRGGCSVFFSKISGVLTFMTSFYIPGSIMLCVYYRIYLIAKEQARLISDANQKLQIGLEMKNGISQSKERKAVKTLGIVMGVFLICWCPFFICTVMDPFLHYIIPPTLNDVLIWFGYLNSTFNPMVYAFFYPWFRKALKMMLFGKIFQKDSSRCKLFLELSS

Row | SMILES | activation
1 | COc1ccc(CNC(=O)c2ccc(-c3cccnc3)c3ccoc23)cc1OC | 19.1%
2 | Cc1nc(C(=O)Nc2ccc(Cl)cc2)sc1C1(C)CC(c2ccccc2)=NO1 (stereo not drawn) | 5.24%
3 | Cc1cc2c(nc1C)CCCN2C | 0.42%
4 | CCO[C@H]1OC(C(=O)N2CCOCC2)=C[C@@H](c2ccc3c(c2)OCO3)[C@@H]1CCCO | 5.53%
5 | CCC(CC)NC(=O)CSc1nnc(-c2c[nH]c3ccccc23)o1 | 3.45%
6 | O=C(CN(c1cccc(Cl)c1)S(=O)(=O)c1ccccc1)NN=C1CCCC1 | -0.99%
7 | Cc1ccc(OC(=O)c2cncc(Br)c2)c(C)c1 | 6.31%
8 | Cc1cc(C(F)F)n2nc(C(=O)Nc3ccc(S(=O)(=O)NC45CC6CC(CC(C6)C4)C5)cc3)nc2n1 | 6.82%
9 | CC(C)(C)Oc1ncc(Br)c(OC(C)(C)C)n1 | 1.63%
10 | Cc1cccc(C)c1NC(=O)N1CC(C)OC(C)C1 (stereo not drawn) | 41.9% (active)
11 | C=CCN=C1NC(c2cccc(C(F)(F)F)c2)C(C(=O)OC)=C(C)N1C (stereo not drawn) | -0.19%
12 | COc1ccccc1N1CCN(C(=O)c2cn(-c3ccccc3)nc2-c2cccnc2)CC1 | 19.1%
13 | COc1ccc(CC(N)c2csc(NC(=O)NC(c3ccccc3)c3ccccc3)n2)cc1 (stereo not drawn) | 21.8%
14 | CC(Oc1ccc(Cl)cc1)C(=O)Nc1ncccn1 (stereo not drawn) | -0.09%
15 | CCCCCOc1ccc(CSC2=NCCN2)cc1[N+](=O)[O-] | 40.3% (active)
16 | CSc1ccc(CCNC(=O)CS(=O)(=O)Cc2nc(-c3ccccc3F)oc2C)cc1 | 2.41%
17 | CN(C(=O)COC(=O)c1ccc(Br)o1)c1c(N)n(Cc2ccccc2)c(=O)[nH]c1=O | 0.16%
18 | COc1ccc(NC(=O)C(=O)NCC(c2ccco2)N2CCc3ccccc3C2)cc1 (stereo not drawn) | 62.3% (active)
19 | COc1ccc(NC(=O)c2sc(N3CCOCC3)nc2-c2ccccc2)c(OC)c1 | -1.31%
20 | NC(=O)c1cc(-c2cccnc2)nc2ccc(Br)cc12 | 0.6%
21 | Cc1ccc(N)cc1CN1CCN(c2ncc(Cc3ccccc3)cn2)CC1 | -0.94%
22 | O=C(Nc1ccccc1)c1ccc2nsnc2c1 | -0.47%
23 | NC[C@H](Cc1ccccc1)NCCc1cc(C(F)(F)F)cc(C(F)(F)F)c1 | 47.6% (active)
